ChEMBL document CHEMBL4038267, “Antiproliferative Activity of Natural Taiwaniaquinoids and Related Compounds” (J Nat Prod, 2017)
pIC50: −log10 of the molar value.

Assays:
Assay type in all cases: functional, cell-based
T84 = test: Antiproliferative activity against human T84 cells after 3 days by sulforhodamine B assay; settings: T84, 72 h
In short: (§1)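 Cells from a university core cell-culture facility, grown in DMEM with 10% heat-inactivated FBS, penicillin-streptomycin and 2 mM L-glutamine at 37 °C, 5% CO2, 90% humidity. Seeded at 1 × 10^4 cells/cm2 in quadruplicate, treated after 24 h with increasing concentrations. Fixed in cold 10% TCA, stained with 0.4% sulforhodamine in 1% HOAc, solubilized in 10 mM Tris pH 10.5, OD 492 nm. IC50 by linear interpolation of semilog curves; mean ± SEM, four determinations.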

A549 = test: Antiproliferative activity against human A549 cells after 3 days by sulforhodamine B assay; settings: A549, 72 h; in short: as §1
MCF7 = test: Antiproliferative activity against human MCF7 cells after 3 days by sulforhodamine B assay; settings: MCF7, 72 h; in short: as §1

| SMILES | pIC50 (A549) | pIC50 (MCF7) | pIC50 (T84) |
| --- | --- | --- | --- |
| CC(=O)OC[C@H]1C2=C(C(=O)C(Br)=C(C(C)C)C2=O)[C@@]2(C)CCC[C@@](C)(COC(C)=O)[C@H]12 | 5.96 | 5.74 | 5.80 |
| C=C1C2=C(C(=O)C(OC)=C(C(C)C)C2=O)[C@@]2(C)CCCC(C)(C)C12O (some centres undefined) | 4.62 | 4.90 | 4.60 |
| C=C1C2=C(C(=O)C(OC)=C(C(C)C)C2=O)[C@@]2(C)CCC[C@@](C)(C(=O)OC)[C@H]12 | 4.71 | 4.77 | 4.80 |
| CC(C)C1=C(O)C(=O)[C@]23O[C@@]2(C1=O)[C@H](CO)[C@H]1C(C)(C)CCC[C@@]13C | 4.72 | 4.77 | 4.77 |
| CC(C)C1=C(Br)C(=O)C2=C(C=C3C(C)(C)CCC[C@@]32C)C1=O | 4.66 | 5.49 | 5.21 |
| CC(=O)OC[C@H]1c2c(O)c(C(C)C)cc(O)c2[C@@]2(C)CCCC(C)(C)[C@H]12 | 4.71 | 4.44 | 4.60 |
| CC(C)C1=CC(=O)C2=C(C=C3C(C)(C)CCC[C@@]32C)C1=O | 4.82 | 5.15 | 5.07 |
| COC(=O)[C@]1(C)CCC[C@]2(C)C3=C(C(=O)C(C(C)C)=C(OC)C3=O)[C@H](C=O)[C@@H]12 | 4.92 | 4.94 | 4.89 |
| C=C1C2=C(C(=O)C(OC)=C(C(C)C)C2=O)[C@@]2(C)CCCC(C)(C)[C@H]12 | 4.51 | 4.91 | 4.49 |
| C=C1[C@H]2C(C)(C)CCC[C@]2(C)C2(O)C(=O)C(OC)=C(C(C)C)C(=O)C12O (some centres undefined) | 4.57 | 4.44 | 4.44 |
| C=C1C2=C(C(=O)C(Br)=C(C(C)C)C2=O)[C@@]2(C)CCCC(C)(C)[C@H]12 | – | 5.89 | 5.02 |
| CC(C)C1=CC(=O)C2=C(C[C@H]3C(C)(C)CCC[C@]23C)C1=O | 4.52 | 4.79 | 5.22 |
| C=C1C2=C(C(=O)C(Br)=C(C(C)C)C2=O)[C@@]2(C)CCCC(C)(C)C12O (some centres undefined) | 5.82 | 6.00 | 5.28 |
| COC1=C(C(C)C)C(=O)C2=C(C1=O)[C@@]1(C)CCCC(C)(C)[C@@H]1C2 [TAIWANIAQUINONE G] | 4.52 | 4.77 | 4.85 |

Second part, led by results:

| pIC50 (A549) | pIC50 (MCF7) | SMILES | pIC50 (T84) |
| --- | --- | --- | --- |
| 4.36 | 4.40 | CC(C)C1=C(O)C(=O)C2=C(C1=O)[C@H](CO)[C@H]1C(C)(C)CCC[C@]21C | 4.45 |
| 4.68 | 4.87 | CC(=O)OC[C@H]1C2=C(C(=O)C=C(C(C)C)C2=O)[C@@]2(C)CCCC(C)(C)[C@H]12 | 4.54 |
| 4.64 | 5.00 | COC(=O)[C@]1(C)CCC[C@]2(C)C3=C(C(=O)C(C(C)C)=C(OC)C3=O)[C@H](CO)[C@@H]12 | 4.50 |
| 4.93 | 5.66 | CC(C)C1=C(Br)C(=O)C2=C(C[C@H]3C(C)(C)CCC[C@]23C)C1=O | 5.49 |
| 5.07 | 4.49 | COC(=O)[C@]1(C)CCC[C@]2(C)C3=C(C(=O)C(C(C)C)=C(O)C3=O)[C@H](CO)[C@@H]12 | 4.63 |
| 4.90 | 4.80 | CC(C)C1=CC(=O)C2=C(C1=O)[C@H](CO)[C@H]1C(C)(C)CCC[C@]21C | 4.74 |
| 4.53 | 5.40 | CC(=O)OC[C@H]1C2=C(C(=O)C(Br)=C(C(C)C)C2=O)[C@@]2(C)CCCC(C)(C)[C@H]12 | 4.53 |
| 5.62 | 5.62 | COC(=O)[C@]1(C)CCC[C@]2(C)C3=C(C(=O)C(C(C)C)=C(Br)C3=O)[C@H](COC(C)=O)[C@@H]12 | 5.54 |
| 4.91 | 5.68 | CC(C)C1=C(Br)C(=O)C2=C(C1=O)[C@H](CO)[C@H]1C(C)(C)CCC[C@]21C | 5.17 |
| 5.00 | 4.81 | COC1=C(C(C)C)C(=O)C2=C(C1=O)[C@@]1(C)CCCC(C)(C)[C@@H]1[C@H]2C=O [TAIWANIAQUINONE] | 4.92 |
| 4.60 | 4.54 | CC(C)C1=C(O)C(=O)C2=C(C1=O)[C@H](C=O)[C@H]1C(C)(C)CCC[C@]21C [TAIWANIQUINONE A] | 4.51 |
